Data published in ChEMBL document CHEMBL1145884, “Synthesis and biological activity of novel 1beta-methylcarbapenems with oxyiminopyrrolidinylamide moiety” (2003).
Converted amounts (≈) assume the structure as drawn.

Tests used:
[1] = Compound was evaluated for its relative half life of hydrolysis to meropenem by partially purified porcine renal dihydropeptidase-I (DHP-I); type: functional; settings: Sus scrofa
Enterobacter cloacae [2] = assay: Compound was evaluated for its antibacterial activity against Enterobacter cloacae P99; type: functional
Escherichia coli [3] = assay: Compound was evaluated for its antibacterial activity against Escherichia coli CCARM 1116 MDR; type: functional
Escherichia coli [4] = assay: Compound was evaluated for its antibacterial activity against Escherichia coli CCARM 1117 MDR; type: functional
Escherichia coli [5] = assay: Compound was evaluated for its antibacterial activity against Escherichia coli DC 0; type: functional
Escherichia coli [6] = assay: Compound was evaluated for its antibacterial activity against Escherichia coli DC 2; type: functional
Escherichia coli [7] = assay: Compound was evaluated for its antibacterial activity against Escherichia coli TEM; type: functional
Escherichia coli [8] = assay: Antibacterial activity against Escherichia coli 078; type: functional
Summary of the method: (§1)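 MIC was determined by agar dilution on Mueller–Hinton medium.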

Escherichia coli [9] = assay: Antibacterial activity against Escherichia coli 1507E; type: functional; summary of the method: as §1
Escherichia coli [10] = assay: Compound was evaluated for its antibacterial activity against Escherichia coli 0157:H7; type: functional
Escherichia coli [11] = assay: Compound was evaluated for its antibacterial activity against Escherichia coli ATCC 25922; type: functional
Escherichia coli [12] = assay: Compound was evaluated for its antibacterial activity against Escherichia coli CCARM 1108 MDR; type: functional
Escherichia coli [13] = assay: Compound was evaluated for its antibacterial activity against Escherichia coli CCARM 1109 MDR; type: functional
Escherichia coli [14] = assay: Compound was evaluated for its antibacterial activity against Escherichia coli CCARM 1111 MDR; type: functional
Escherichia coli [15] = assay: Compound was evaluated for its antibacterial activity against Escherichia coli CCARM 1112 MDR; type: functional
Escherichia coli [16] = assay: Compound was evaluated for its antibacterial activity against Escherichia coli CCARM 1113 MDR; type: functional
Escherichia coli [17] = assay: Compound was evaluated for its antibacterial activity against Escherichia coli CCARM 1114 MDR; type: functional
Escherichia coli [18] = assay: Compound was evaluated for its antibacterial activity against Escherichia coli CCARM 1115 MDR; type: functional
Enterobacter cloacae [19] = assay: Antibacterial activity against Enterobacter cloacae 1321E; type: functional; summary of the method: as §1
Klebsiella pneumoniae [20] = assay: Compound was evaluated for its antibacterial activity against Klebsiella pneumoniae 9 ESBL; type: functional
Klebsiella oxytoca = assay: Compound was evaluated for its antibacterial activity against Klebsiella oxytoca 1082E; type: functional
Klebsiella pneumoniae [21] = assay: Compound was evaluated for its antibacterial activity against Klebsiella pneumoniae 1 ESBL; type: functional
Klebsiella pneumoniae [22] = assay: Compound was evaluated for its antibacterial activity against Klebsiella pneumoniae 10 ESBL; type: functional
Klebsiella pneumoniae [23] = assay: Compound was evaluated for its antibacterial activity against Klebsiella pneumoniae 3 ESBL; type: functional
Klebsiella pneumoniae [24] = assay: Compound was evaluated for its antibacterial activity against Klebsiella pneumoniae 4 ESBL; type: functional
Klebsiella pneumoniae [25] = assay: Compound was evaluated for its antibacterial activity against Klebsiella pneumoniae 5 ESBL; type: functional
Klebsiella aerogenes = assay: Antibacterial activity against Klebsiella aerogenes 1522E; type: functional; summary of the method: as §1
Pseudomonas aeruginosa [26] = assay: Compound was evaluated for its antibacterial activity against Pseudomonas aeruginosa 1 MDR; type: functional
Pseudomonas aeruginosa [27] = assay: Compound was evaluated for its antibacterial activity against Pseudomonas aeruginosa 2 MDR; type: functional
Pseudomonas aeruginosa [28] = assay: Compound was evaluated for its antibacterial activity against Pseudomonas aeruginosa ATCC 27853; type: functional
Pseudomonas aeruginosa [29] = assay: Antibacterial activity against Pseudomonas aeruginosa 1771M; type: functional; summary of the method: as §1
Pseudomonas aeruginosa [30] = assay: Antibacterial activity against Pseudomonas aeruginosa 9027; type: functional; summary of the method: as §1
Shigella sonnei = assay: Compound was evaluated for its antibacterial activity against Shigella sonnei ATCC 9290; type: functional
Salmonella enteritidis [31] = assay: Compound was evaluated for its antibacterial activity against […] enteritidis; type: functional, Salmonella enterica subsp. enterica serovar Enteritidis; settings: Salmonella enterica
Salmonella enteritidis [32] = assay: Compound was evaluated for its antibacterial activity against […] enteritidis 1; type: functional, Salmonella enterica subsp. enterica serovar Enteritidis; settings: Salmonella enterica
Salmonella enteritidis [33] = assay: Compound was evaluated for its antibacterial activity against […] enteritidis 2; type: functional, Salmonella enterica subsp. enterica serovar Enteritidis; settings: Salmonella enterica
Salmonella enteritidis [34] = assay: Compound was evaluated for its antibacterial activity against […] enteritidis 3; type: functional, Salmonella enterica subsp. enterica serovar Enteritidis; settings: Salmonella enterica
Salmonella typhimurium [35] = assay: Antibacterial activity against Salmonella Typhimurium; type: functional, Salmonella enterica subsp. enterica serovar Typhimurium; settings: Salmonella enterica; summary of the method: as §1
Salmonella typhimurium [36] = assay: Compound was evaluated for its antibacterial activity against Salmonella Typhimurium; type: functional, Salmonella enterica subsp. enterica serovar Typhimurium; settings: Salmonella enterica
Salmonella typhimurium [37] = assay: Compound was evaluated for its antibacterial activity against Salmonella Typhimurium 1; type: functional, Salmonella enterica subsp. enterica serovar Typhimurium; settings: Salmonella enterica
Salmonella typhimurium [38] = assay: Compound was evaluated for its antibacterial activity against Salmonella Typhimurium 2; type: functional, Salmonella enterica subsp. enterica serovar Typhimurium; settings: Salmonella enterica
Shigella flexneri = assay: Compound was evaluated for its antibacterial activity against Shigella flexneri ATCC 9199; type: functional
Streptococcus pyogenes = assay: Antibacterial activity against Streptococcus pyogenes 308A; type: functional
Staphylococcus aureus [39] = assay: Antibacterial activity against Staphylococcus aureus 285; type: functional
Staphylococcus aureus [40] = assay: Antibacterial activity against Staphylococcus aureus 503; type: functional
Staphylococcus aureus [41] = assay: Antibacterial activity against Staphylococcus aureus SG 511; type: functional
Escherichia coli [42] = assay: Compound was evaluated for its antibacterial activity against Escherichia coli CCARM 1110 MDR; type: functional
Klebsiella pneumoniae [43] = assay: Compound was evaluated for its antibacterial activity against Klebsiella pneumoniae 2 ESBL; type: functional
Klebsiella pneumoniae [44] = assay: Compound was evaluated for its antibacterial activity against Klebsiella pneumoniae 6 ESBL; type: functional
Pseudomonas aeruginosa [45] = assay: Compound was evaluated for its antibacterial activity against Pseudomonas aeruginosa 3 MDR; type: functional
Pseudomonas aeruginosa [46] = assay: Antibacterial activity against Pseudomonas aeruginosa 1592E
Klebsiella pneumoniae [47] = assay: Compound was evaluated for its antibacterial activity against Klebsiella pneumoniae
Klebsiella pneumoniae [48] = assay: as above; remark: listed apart in the source

Compound: C[C@@H](O)[C@H]1C(=O)N2C(C(=O)O)=C(S[C@@H]3CN[C@H](C(=O)N(C)C)C3)[C@H](C)[C@H]12 [MEROPENEM]
- relative t1/2 (DHP-I hydrolysis vs meropenem) [1]: 1
- MIC (Enterobacter cloacae [2]): 0.03 µg/mL (≈ 0.0782 µM)
- MIC (Escherichia coli [3]): 0.03 µg/mL (≈ 0.0782 µM)
- MIC (Escherichia coli [4]): 0.03 µg/mL (≈ 0.0782 µM)
- MIC (Escherichia coli [5]): 0.03 µg/mL (≈ 0.0782 µM)
- MIC (Escherichia coli [6]): 0.03 µg/mL (≈ 0.0782 µM)
- MIC (Escherichia coli [7]): 0.016 µg/mL (≈ 0.0417 µM)
- MIC (Escherichia coli [8]): 0.025 µg/mL (≈ 0.0652 µM)
- MIC (Escherichia coli [9]): 0.025 µg/mL (≈ 0.0652 µM)
- MIC (Escherichia coli [10]): 0.03 µg/mL (≈ 0.0782 µM)
- MIC (Escherichia coli [11]): 0.016 µg/mL (≈ 0.0417 µM)
- MIC (Escherichia coli [12]): 0.03 µg/mL (≈ 0.0782 µM)
- MIC (Escherichia coli [13]): 0.03 µg/mL (≈ 0.0782 µM)
- MIC (Escherichia coli [14]): 0.016 µg/mL (≈ 0.0417 µM)
- MIC (Escherichia coli [15]): 0.016 µg/mL (≈ 0.0417 µM)
- MIC (Escherichia coli [16]): 0.03 µg/mL (≈ 0.0782 µM)
- MIC (Escherichia coli [17]): 0.03 µg/mL (≈ 0.0782 µM)
- MIC (Escherichia coli [18]): 0.016 µg/mL (≈ 0.0417 µM)
- MIC (Enterobacter cloacae [19]): 0.025 µg/mL (≈ 0.0652 µM)
- MIC (Klebsiella pneumoniae [20]): 0.03 µg/mL (≈ 0.0782 µM)
- MIC (Klebsiella oxytoca): 0.06 µg/mL (≈ 0.156 µM)
- MIC (Klebsiella pneumoniae [21]): 0.03 µg/mL (≈ 0.0782 µM)
- MIC (Klebsiella pneumoniae [22]): 0.016 µg/mL (≈ 0.0417 µM)
- MIC (Klebsiella pneumoniae [23]): 0.06 µg/mL (≈ 0.156 µM)
- MIC (Klebsiella pneumoniae [24]): 0.016 µg/mL (≈ 0.0417 µM)
- MIC (Klebsiella pneumoniae [25]): 0.016 µg/mL (≈ 0.0417 µM)
- MIC (Klebsiella aerogenes): 0.049 µg/mL (≈ 0.128 µM)
- MIC (Pseudomonas aeruginosa [26]): 1 µg/mL (≈ 2.61 µM)
- MIC (Pseudomonas aeruginosa [27]): 8 µg/mL (≈ 20.9 µM)
- MIC (Pseudomonas aeruginosa [28]): 0.5 µg/mL (≈ 1.3 µM)
- MIC (Pseudomonas aeruginosa [29]): 0.049 µg/mL (≈ 0.128 µM)
- MIC (Pseudomonas aeruginosa [30]): 0.195 µg/mL (≈ 0.509 µM)
- MIC (Shigella sonnei): 0.03 µg/mL (≈ 0.0782 µM)
- MIC (Salmonella enteritidis [31]): 0.016 µg/mL (≈ 0.0417 µM)
- MIC (Salmonella enteritidis [32]): 0.016 µg/mL (≈ 0.0417 µM)
- MIC (Salmonella enteritidis [33]): 0.016 µg/mL (≈ 0.0417 µM)
- MIC (Salmonella enteritidis [34]): 0.03 µg/mL (≈ 0.0782 µM)
- MIC (Salmonella typhimurium [35]): 0.049 µg/mL (≈ 0.128 µM)
- MIC (Salmonella typhimurium [36]): 0.03 µg/mL (≈ 0.0782 µM)
- MIC (Salmonella typhimurium [37]): 0.03 µg/mL (≈ 0.0782 µM)
- MIC (Salmonella typhimurium [38]): 0.016 µg/mL (≈ 0.0417 µM)
- MIC (Shigella flexneri): 0.03 µg/mL (≈ 0.0782 µM)
- MIC (Streptococcus pyogenes): 0.013 µg/mL (≈ 0.0339 µM)
- MIC (Staphylococcus aureus [39]): 0.195 µg/mL (≈ 0.509 µM)
- MIC (Staphylococcus aureus [40]): 0.098 µg/mL (≈ 0.256 µM)
- MIC (Staphylococcus aureus [41]): 0.195 µg/mL (≈ 0.509 µM)
- MIC (Escherichia coli [42]): 0.016 µg/mL (≈ 0.0417 µM)
- MIC (Klebsiella pneumoniae [43]): 0.03 µg/mL (≈ 0.0782 µM)
- MIC (Klebsiella pneumoniae [44]): 0.03 µg/mL (≈ 0.0782 µM)
- MIC (Pseudomonas aeruginosa [45]): 8 µg/mL (≈ 20.9 µM)
- MIC (Pseudomonas aeruginosa [46]): 0.195 µg/mL (≈ 0.509 µM)
- MIC (Klebsiella pneumoniae [47]): 0.06 µg/mL (≈ 0.156 µM)
- MIC (Klebsiella pneumoniae [48]): 0.06 µg/mL (≈ 0.156 µM)
